Measurements published in PubChem BioAssay.
Activity calls are given as the source filed them.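 Rule for the calls, unless noted: active = viability loss from added drug above about 55%, and viability with drug at most 40%, in both replicates (limit read from the data, passing the limit was not always enough); inconclusive = both conditions met in only one replicate; inactive = neither replicate meets both conditions.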 Peptide text beside a SMILES is read from it. * marks the point of attachment. Boc = CC(C)(C)OC(=O)*

Legend:
[1] = reduced viability of SK-BR-3 breast cancer cells – cell-based, 24 h, human, pilot screen (AID 572;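 active = viability at or below 10% of carrier control in both of two separate runs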;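 note: compound exposure lasted between 18 and 24 h rather than exactly 24 h; 100% = carrier-treated control wells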); conditions: SK-BR-3 viability, CellTiter-Glo luminescence, at 10 µM, stronger effect = lower value
[2] = HUVEC growth inhibition – cell-based, human, primary screen (AID 575;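 active = viability at or below 30% in both replicate assays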;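 note: 100% = median of untreated cell wells with 0.1% DMSO on each plate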); conditions: HUVEC proliferation, CellTiter-Glo luminescence, 72 h; at 10 µM; stronger effect = lower value
Method in brief: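 Test system: primary human umbilical vein endothelial cells. Quantity: 1250 cells/well. Compound: single 10 µM dose, 0.1% DMSO, from 5x medium stock. Timing: 72 h treatment at 37 °C. Detection: ATP-based CellTiter-Glo luminescent read. Benchmarks: vehicle and MePR control wells. Format: 384-well plates coated with collagen.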

[3] = H69AR cell proliferation blockers – human, duplicate replicates, primary screen (AID 580;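 active = viability at or under a set limit in both replicates, limit being median viability minus 3 SD, cut at about 48% in these data, passing the limit was not always enough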;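 note: 100% = mean luminescence of untreated wells and 0% = no signal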); conditions: H69AR lung tumor cells viability, ATP luminescence, 72 h; at 10 µM; stronger effect = lower value
[4] = MRP1 drug-resistance reversers in H69AR cells – cell-based, doxorubicin co-treatment, pilot screen (AID 601); conditions: CellTiter-Glo, 72 h, at 10 µM; for differential viability (reversal): stronger effect = higher value
[5] = yeast transport mutant growth inhibition pilot in 384-well plates, post-Golgi transport modulator project (AID 636; in the data active = inhibition above about 31%); conditions: absorbance 615 nm, about 18 h, stronger effect = higher value
[6] = growth suppression of yeast trafficking mutant, preliminary HTS, modulators of trafficking downstream of Golgi apparatus project, 1536-format plate, OD 615 nm (AID 637; in the data active = inhibition above about 30%); conditions: yeast transport mutant growth, absorbance 615 nm, 18 h; stronger effect = higher value
[7] = H69AR cells + 2 uM doxorubicin, measured here: viability with 2 uM doxorubicin, stronger effect = lower value
[8] = H69AR cells, compound alone cytotoxicity

Structure (SMILES) | viability [1] | viability [2] | viability [3] | differential viability (reversal) ([4]; H69AR cells + 2 uM doxorubicin) | viability [4, 7] [%] | viability [4, 8] [%] | inhibition [5] | inhibition [6]
CCOC(=O)N(C)c1ccc(C(O)(C(F)(F)F)C(F)(F)F)cc1 | 92% (inactive) | 91.7% (inactive) | 102% (inactive) | 5.16% (inactive) | 97.1 | 102 | 1.76% (inactive) | -6.55% (inactive)
O=C(NC1=NCCS1)c1ccc2c(c1)C(=O)N(Cc1ccco1)C2=O | 85% (inactive) | 94% (inactive) | 93.6% (inactive) | 1.83% (inactive) | 91.8 | 93.6 | -7.26% (inactive) | 4.73% (inactive)
COCCCNC(=O)CCn1c(=O)c2ccccc2n(CC(=O)Nc2ccc(C)cc2C)c1=O | 101% (inactive) | 106% (inactive) | 87.1% (inactive) | 7.22% (inactive) | 79.9 | 87.1 | 1.3% (inactive) | -5.41% (inactive)
CCOC(=O)c1[nH]c(CSc2nnc(-c3ccncc3)n2CCOC)c(C(=O)OCC)c1C | 94% (inactive) | 96.7% (inactive) | 94.8% (inactive) | 4.23% (inactive) | 90.6 | 94.8 | -5.19% (inactive) | 1.31% (inactive)
O=C(Nc1nc(-c2ccccc2)cs1)C1CCCO1 (stereo not drawn) | 91% (inactive) | 101% (inactive) | 94.2% (inactive) | 10.9% (inactive) | 83.3 | 94.2 | -4.4% (inactive) | -2.18% (inactive)
CC(C)(C)NCC(O)COc1cccc2c1C[C@H](O)[C@H](O)C2 (stereo partly drawn) | 82% (inactive) | 85.3% (inactive) | 97.1% (inactive) | 4.26% (inactive) | 92.8 | 97.1 | 2.86% (inactive) | 1.83% (inactive)
COP(C)(=O)c1c(C)nn(-c2ccccc2)c1C (stereo not drawn) | 122% (inactive) | 104% (inactive) | 96.3% (inactive) | 1.8% (inactive) | 94.5 | 96.3 | 0.39% (inactive) | 1.15% (inactive)
Cc1cccc2c(=O)oc(-c3ccc4c(c3)C(=O)N(CC3CCCO3)C4=O)nc12 (stereo not drawn) | 95% (inactive) | 101% (inactive) | 98.7% (inactive) | 5.85% (inactive) | 92.8 | 98.7 | -4.25% (inactive) | 6.77% (inactive)
CCOC(=O)c1cc(C(C)(C)C)oc1CN | 118% (inactive) | 96.1% (inactive) | 90.8% (inactive) | -1.73% (inactive) | 92.5 | 90.8 | -7.12% (inactive) | 9.35% (inactive)
Clc1cccc(Cl)c1COc1ccncc1 | 88% (inactive) | 91.5% (inactive) | 97.2% (inactive) | 2.84% (inactive) | 94.3 | 97.2 | 0.82% (inactive) | 27.4% (inactive)
c1ccc2c(-c3nc(-c4ccncc4)no3)cccc2c1 | 56% (inactive) | 86.4% (inactive) | 102% (inactive) | 5.25% (inactive) | 96.3 | 102 | -5.89% (inactive) | 10.6% (inactive)
CC1CCc2c(sc3c2C2=NS(=O)(=O)CCN2C=N3)C1 (stereo not drawn) | 88.5% (inactive) | 107% (inactive) | 80.6% (inactive) | -7.62% (inactive) | 88.2 | 80.6 | -9.73% (inactive) | 3.81% (inactive)
O=C(NCc1ccccn1)c1cc(-n2cnnc2)ccc1Cl | 86% (inactive) | 88.6% (inactive) | 101% (inactive) | -1.2% (inactive) | 102 | 101 | -2.73% (inactive) | 2.79% (inactive)
CCOC(=O)N1CCC(N(C(=O)Nc2cccc(OC)c2)C(C)CC)CC1 (stereo not drawn) | 129% (inactive) | 120% (inactive) | 96.9% (inactive) | 1.43% (inactive) | 95.5 | 96.9 | -2.21% (inactive) | 3.11% (inactive)
Cc1cc(Br)c(S(=O)(=O)n2nnc3ccccc32)cc1C | 107% (inactive) | 101% (inactive) | 81.8% (inactive) | -4.02% (inactive) | 85.8 | 81.8 | -8.22% (inactive) | 5.09% (inactive)
COc1ccc(OC)c(Nc2nc(-c3cccs3)cs2)c1 | 82% (inactive) | 60.7% (inactive) | 76.5% (inactive) | -7.61% (inactive) | 84.1 | 76.5 | -6.71% (inactive) | 0.36% (inactive)
CCc1ccccc1NC(=O)C(CC)Sc1nc2cc3c(cc2c(=O)n1Cc1ccco1)OCO3 (stereo not drawn) | 95.5% (inactive) | 62.6% (inactive) | 28.3% (active) | 13.2% (inactive) | 15.1 | 28.3 | -3.47% (inactive) | 2.74% (inactive)
CCCCc1ccc(NC(=O)N[C@H](C(=O)O)C(C)C)cc1 | 119% (inactive) | 82.6% (inactive) | 95% (inactive) | -0.205% (inactive) | 95.2 | 95 | -2.05% (inactive) | -5.32% (inactive)

Structure (SMILES) | viability [1] | viability [2] | viability [3] | differential viability (reversal) ([4]; H69AR cells + 2 uM doxorubicin) | viability [4, 7] [%] | viability [4, 8] [%] | inhibition [5] | inhibition [6]
CC(=O)Nc1ccc(N=Cc2nc(-c3ccc(C)cc3)oc2O)cc1 | 102% (inactive) | 96.2% (inactive) | 94.5% (inactive) | 1.61% (inactive) | 92.9 | 94.5 | 0% (inactive) | -1.8% (inactive)
O=C(NCc1cccnc1)c1cccc(C(F)(F)F)c1 | 87% (inactive) | 109% (inactive) | 112% (inactive) | 16% (inactive) | 95.7 | 112 | -5.34% (inactive) | 6.55% (inactive)
CCN(CC(=O)Nc1ccc2c(c1)CCC2)Cc1nc2ccccc2c(=O)[nH]1 | 77% (inactive) | 81.8% (inactive) | 71.5% (inactive) | -13.7% (inactive) | 85.2 | 71.5 | -2.6% (inactive) | 4.73% (inactive)
CCOC(=O)c1sc(NC(=O)CSc2nnc(-c3ccc(OC)cc3)n2CCOC)nc1C | 99% (inactive) | 97.2% (inactive) | 101% (inactive) | 21.8% (inactive) | 79.6 | 101 | -4.94% (inactive) | 1.31% (inactive)
O=C(CSCc1n[nH]c(=O)[nH]1)NCCOc1cccc(Oc2ccccc2)c1 | 103% (inactive) | 102% (inactive) | 104% (inactive) | 3.55% (inactive) | 100 | 104 | -1.2% (inactive) | 2.73% (inactive)
COC(=O)c1cc(S(=O)(=O)N2CCOCC2)c(N2CCOCC2)cc1N1CCOCC1 | 124% (inactive) | 102% (inactive) | 85.5% (inactive) | 13.4% (inactive) | 72.1 | 85.5 | -0.14% (inactive) | -2.91% (inactive)
Cn1c(=O)c2c(nc(CN3CCN(c4ccccc4F)CC3)n2CCN2CCOCC2)n(C)c1=O | 101% (inactive) | 96.8% (inactive) | 93.9% (inactive) | 4.5% (inactive) | 89.4 | 93.9 | -5.95% (inactive) | 0.91% (inactive)
O=C(CNCC1CCCO1)Nc1ccccc1-n1cccc1 (stereo not drawn) | 80% (inactive) | 106% (inactive) | 95.7% (inactive) | 5.03% (inactive) | 90.6 | 95.7 | -8.38% (inactive) | -2.36% (inactive)
O=C(NCc1ccco1)c1ccccc1Nc1ccc(F)cc1 | 80% (inactive) | 97.1% (inactive) | 79.2% (inactive) | 5.57% (inactive) | 73.6 | 79.2 | -7.03% (inactive) | -7.09% (inactive)
C=CCN1C(=O)CS/C1=N/c1nccs1 | 65% (inactive) | 96.5% (inactive) | 98.4% (inactive) | 1.4% (inactive) | 97 | 98.4 | -8.9% (inactive) | -1.13% (inactive)
COc1ccc(NC(=O)CSc2c(C)nn(-c3nnc(C)c(=O)[nH]3)c2C)cc1 | 101% (inactive) | 98.2% (inactive) | 113% (inactive) | 17% (inactive) | 95.5 | 113 | -0.41% (inactive) | -6.45% (inactive)
CCC(C)C(NC(=O)OC(C)(C)C)C(=O)NC(CC(C)C)C(N)=O (stereo not drawn) (Boc-Ile-Leu-NH2; configuration not given here) | 109% (inactive) | 114% (inactive) | 98.9% (inactive) | 9.78% (inactive) | 89.1 | 98.9 | -2.73% (inactive) | -1.8% (inactive)
O=C(O)c1cccc(COCC(F)(F)C(F)F)c1 | 90% (inactive) | 88.2% (inactive) | 102% (inactive) | 6.01% (inactive) | 95.9 | 102 | -0.41% (inactive) | -3.87% (inactive)
N#Cc1cc2ccccc2nc1SCC(=O)Nc1ccccc1N1CCOCC1 | 93% (inactive) | 64.4% (inactive) | 82.2% (inactive) | -10.8% (inactive) | 93 | 82.2 | -3.25% (inactive) | 0.33% (inactive)
CCN1C(=O)C(C(=O)Nc2ccc(OC)cc2)C2CC1(C)Oc1ccccc12 (stereo not drawn) | 80% (inactive) | 110% (inactive) | 86.4% (inactive) | -10% (inactive) | 96.4 | 86.4 | -8.51% (inactive) | -1.64% (inactive)
O=C(O)c1ccc(C2SCC(=O)N2Cc2ccccc2)cc1 (stereo not drawn) | 95% (inactive) | 109% (inactive) | 96.9% (inactive) | 1.26% (inactive) | 95.6 | 96.9 | -1.07% (inactive) | 0% (inactive)
O=C(O)CCc1ccc(-c2ccc(F)cc2)n1CCC(=O)O | 71% (inactive) | 104% (inactive) | 98.5% (inactive) | -9.11% (inactive) | 108 | 98.5 | -7.53% (inactive) | 3.45% (inactive)
CCOC(=O)Cc1csc(NC(=O)c2cccc(OC)c2)n1 | 75% (inactive) | 104% (inactive) | 103% (inactive) | 0.32% (inactive) | 102 | 103 | -5.75% (inactive) | -5.64% (inactive)
